From ChEMBL document CHEMBL1132446, “Design, synthesis, and evaluation of Phe-Gly mimetics: heterocyclic building blocks for pseudopeptides” (J Med Chem, 1999)
Numbered stars: 1 amine (or outer) side, 2 acyl side, 3 side chain; on linkers, the order of the positions; unused ones are H or OH. Square brackets hold non-standard residues; d marks the D form. Peptide text beside a SMILES is read from it. X9 = O=C(Cc1nnc([C@H](Cc2ccccc2)N[*:1])[nH]1)[*:2]; X7 = O=C(c1nnc([C@H](Cc2ccccc2)N[*:1])[nH]1)[*:2]; X3 = O=C(c1nnc([C@H](Cc2ccccc2)N[*:1])o1)[*:2]; X4 = O=C(c1noc([C@H](Cc2ccccc2)N[*:1])n1)[*:2]

Columns and labels:
[1] = Retention time of the compound.
Outline: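 Analytical reversed-phase HPLC on a C-18 column (8 × 100 mm), eluting with CH3CN/H2O/0.1% TFA gradients. The gradient differs by compound: 0-60% at 1 mL/min over 30 min, or 5-65%, 20-60% or 0-60% at 0.5 mL/min over 30 min.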

Substance-P receptor = Substance-P receptor (Rattus norvegicus, UniProt P14600); experiment: Affinity for rat Tachykinin receptor 1 determined in displacement screening by using radioligand 3,4-[3H]-(L-Pro e2) SP.
Mu-type opioid receptor [2] = molecular target: T1, Mu-type opioid receptor (Rattus norvegicus, UniProt P33535); experiment: The compound was tested for binding affinity towards rat Opioid receptor mu 1 by displacing [3H]DAMGO.
Mu-type opioid receptor [3] = molecular target: T1, Mu-type opioid receptor; experiment: The compound was tested for binding affinity towards [3H]DAMGO, in rat Opioid receptor mu 1
Outline: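 Rat whole-brain (minus cerebellum) membranes from sucrose homogenisation, differential centrifugation and hypotonic lysis, in 50 mM Tris-HCl pH 7.4. […] Incubation 30 min at 25 °C, ended by filtration on PEI-soaked GF-C filters. Triplicates, three experiments, IC50 as mean ± SEM.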

T1 sequence (P33535 whole entry): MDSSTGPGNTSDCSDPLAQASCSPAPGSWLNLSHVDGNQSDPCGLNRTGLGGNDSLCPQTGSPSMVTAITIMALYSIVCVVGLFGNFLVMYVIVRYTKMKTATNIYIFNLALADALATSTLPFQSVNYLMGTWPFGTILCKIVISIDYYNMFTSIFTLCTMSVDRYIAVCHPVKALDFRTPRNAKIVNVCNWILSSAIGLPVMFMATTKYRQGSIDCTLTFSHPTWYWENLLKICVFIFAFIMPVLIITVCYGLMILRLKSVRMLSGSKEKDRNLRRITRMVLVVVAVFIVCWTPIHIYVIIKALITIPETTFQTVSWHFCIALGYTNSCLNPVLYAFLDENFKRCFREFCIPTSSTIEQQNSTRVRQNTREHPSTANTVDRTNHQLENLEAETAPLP
Chain of Substance-P receptor (P14600 whole entry): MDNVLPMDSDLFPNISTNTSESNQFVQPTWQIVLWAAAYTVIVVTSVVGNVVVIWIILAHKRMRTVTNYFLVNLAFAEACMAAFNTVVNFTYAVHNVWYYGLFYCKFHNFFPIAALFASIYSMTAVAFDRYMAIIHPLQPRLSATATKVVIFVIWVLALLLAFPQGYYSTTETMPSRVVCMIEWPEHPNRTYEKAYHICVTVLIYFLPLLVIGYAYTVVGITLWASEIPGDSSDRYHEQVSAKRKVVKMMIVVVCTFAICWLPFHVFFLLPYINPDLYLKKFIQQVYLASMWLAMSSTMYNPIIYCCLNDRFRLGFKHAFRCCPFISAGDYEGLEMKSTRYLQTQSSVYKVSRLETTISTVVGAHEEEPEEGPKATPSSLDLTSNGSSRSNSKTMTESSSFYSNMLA

Row | Compound | Retention time [1] | IC50 (Substance-P receptor) | other results
1 | CC(C)(C)OC(=O)N[C@@H](Cc1ccccc1)c1nc(CCO)no1 | 30.9 min | – | –
2 | C[C@@H](NC(=O)[C@@H](N)Cc1ccc(O)cc1)C(=O)N[C@@H](Cc1ccccc1)c1nnc(CC(=O)N[C@@H](Cc2ccc(O)cc2)C(=O)N2CCC[C@H]2C(=O)N[C@@H](CO)C(N)=O)o1 | – | > 1000 nM | IC50 (Mu-type opioid receptor [2]): 31 nM
3 | CSCC[C@H](NC(=O)[C@H](CC(C)C)NC(=O)Cc1noc([C@H](Cc2ccccc2)NC(=O)[C@H](Cc2ccccc2)NC(=O)[C@H](CCC(N)=O)NC(=O)[C@H](CCC(N)=O)NC(=O)[C@@H]2CCCN2C(=O)[C@H](CCCCN)NC(=O)[C@@H]2CCCN2C(=O)[C@@H](N)CCCN=C(N)N)n1)C(N)=O (stereo in doubt; form 2) | – | 307 nM | –
4 | CSCC[C@H](NC(=O)[C@H](CC(C)C)NC(=O)c1noc([C@H](Cc2ccccc2)NC(=O)[C@H](Cc2ccccc2)NC(=O)[C@H](CCC(N)=O)NC(=O)[C@H](CCC(N)=O)NC(=O)[C@@H]2CCCN2C(=O)[C@H](CCCCN)NC(=O)[C@@H]2CCCN2C(=O)[C@@H](N)CCCN=C(N)N)n1)C(N)=O (H-RPKPQQF[X4]LM-NH2) | – | > 1000 nM | –
5 | C[C@@H](NC(=O)[C@@H](N)Cc1ccc(O)cc1)C(=O)NCC(=O)N(C)[C@@H](Cc1ccccc1)C(=O)NCCO [DAMGO] | – | > 1000 nM | –
6 | CCOC(=O)Cc1n[nH]c([C@H](Cc2ccccc2)NC(=O)OC(C)(C)C)n1 | 22.1 min | – | –
7 | C[C@@H](NC(=O)[C@@H](N)Cc1ccc(O)cc1)C(=O)N[C@@H](Cc1ccccc1)c1nc(N[C@@H](Cc2ccc(O)cc2)C(=O)N2CCC[C@H]2C(=O)N[C@@H](CO)C(N)=O)no1 | 22.7 min | – | –
8 | C[C@@H](NC(=O)[C@@H](N)Cc1ccc(O)cc1)C(=O)N[C@@H](Cc1ccccc1)c1n[nH]c(CN[C@@H](Cc2ccc(O)cc2)C(=O)N2CCC[C@H]2C(=O)N[C@@H](CO)C(N)=O)n1 | 20.2 min | – | –
9 | CSCC[C@H](NC(=O)[C@H](CC(C)C)NC(=O)c1nnc([C@H](Cc2ccccc2)NC(=O)[C@H](Cc2ccccc2)NC(=O)[C@H](CCC(N)=O)NC(=O)[C@H](CCC(N)=O)NC(=O)[C@@H]2CCCN2C(=O)[C@H](CCCCN)NC(=O)[C@@H]2CCCN2C(=O)[C@@H](N)CCCNC(=N)N)[nH]1)C(N)=O (H-RPKPQQF[X7]LM-NH2) | – | > 1000 nM | –
10 | C[C@@H](NC(=O)[C@@H](N)Cc1ccc(O)cc1)C(=O)N[C@@H](Cc1ccccc1)c1nnc(CN[C@@H](Cc2ccc(O)cc2)C(=O)N2CCC[C@H]2C(=O)N[C@@H](CO)C(N)=O)o1 | 34 min | – | –
11 | CSCC[C@H](NC(=O)[C@H](CC(C)C)NC(=O)Cc1noc([C@H](Cc2ccccc2)NC(=O)[C@H](Cc2ccccc2)NC(=O)[C@H](CCC(N)=O)NC(=O)[C@H](CCC(N)=O)NC(=O)[C@@H]2CCCN2C(=O)[C@H](CCCCN)NC(=O)[C@@H]2CCCN2C(=O)[C@@H](N)CCCN=C(N)N)n1)C(N)=O (stereo in doubt; form 1) | – | > 1000 nM | –
12 | C[C@@H](NC(=O)[C@@H](N)Cc1ccc(O)cc1)C(=O)N[C@@H](Cc1ccccc1)C(=O)NCC(=O)N[C@@H](Cc1ccc(O)cc1)C(=O)N1CCC[C@H]1C(=O)N[C@@H](CO)C(N)=O [DERMORPHIN] | – | > 1000 nM | IC50 (Mu-type opioid receptor [3]): 6.2 nM
13 | C[C@@H](NC(=O)[C@@H](N)Cc1ccc(O)cc1)C(=O)N[C@@H](Cc1ccccc1)c1nc(C(=O)N[C@@H](Cc2ccc(O)cc2)C(=O)N2CCC[C@H]2C(=O)N[C@@H](CO)C(N)=O)no1 | – | > 1000 nM | IC50 (Mu-type opioid receptor [2]): 17 nM
14 | C[C@@H](NC(=O)[C@@H](N)Cc1ccc(O)cc1)C(=O)N[C@@H](Cc1ccccc1)c1n[nH]c(N[C@@H](Cc2ccc(O)cc2)C(=O)N2CCC[C@H]2C(=O)N[C@@H](CO)C(N)=O)n1 | 20.6 min | – | –
15 | C[C@@H](NC(=O)[C@@H](N)Cc1ccc(O)cc1)C(=O)N[C@@H](Cc1ccccc1)c1nnc(C(=O)N[C@@H](Cc2ccc(O)cc2)C(=O)N2CCC[C@H]2C(=O)N[C@@H](CO)C(N)=O)o1 | – | > 1000 nM | IC50 (Mu-type opioid receptor [2]): 20 nM
16 | C[C@@H](NC(=O)[C@@H](N)Cc1ccc(O)cc1)C(=O)N[C@@H](Cc1ccccc1)c1nnc(N[C@@H](Cc2ccc(O)cc2)C(=O)N2CCC[C@H]2C(=O)N[C@@H](CO)C(N)=O)o1 | 22 min | – | –
17 | CSCC[C@H](NC(=O)[C@H](CC(C)C)NC(=O)Cc1nnc([C@H](Cc2ccccc2)NC(=O)[C@H](Cc2ccccc2)NC(=O)[C@H](CCC(N)=O)NC(=O)[C@H](CCC(N)=O)NC(=O)[C@@H]2CCCN2C(=O)[C@H](CCCCN)NC(=O)[C@@H]2CCCN2C(=O)[C@@H](N)CCCNC(=N)N)[nH]1)C(N)=O (H-RPKPQQF[X9]LM-NH2) | – | > 1000 nM | –
18 | C[C@@H](NC(=O)[C@@H](N)Cc1ccc(O)cc1)C(=O)N[C@@H](Cc1ccccc1)c1nc(CC(=O)N[C@@H](Cc2ccc(O)cc2)C(=O)N2CCC[C@H]2C(=O)N[C@@H](CO)C(N)=O)no1 | – | > 1000 nM | IC50 (Mu-type opioid receptor [2]): 12 nM
19 | C[C@@H](NC(=O)[C@@H](N)Cc1ccc(O)cc1)C(=O)N[C@@H](Cc1ccccc1)c1n[nH]c(CC(=O)N[C@@H](Cc2ccc(O)cc2)C(=O)N2CCC[C@H]2C(=O)N[C@@H](CO)C(N)=O)n1 | – | > 1000 nM | IC50 (Mu-type opioid receptor [2]): 21 nM
20 | C[C@@H](NC(=O)[C@@H](N)Cc1ccc(O)cc1)C(=O)N[C@@H](Cc1ccccc1)c1nc(CN[C@@H](Cc2ccc(O)cc2)C(=O)N2CCC[C@H]2C(=O)N[C@@H](CO)C(N)=O)no1 | 21 min | – | –
21 | C[C@@H](NC(=O)[C@@H](N)Cc1ccc(O)cc1)C(=O)N[C@@H](Cc1ccccc1)c1nnc(C(=O)N[C@@H](Cc2ccc(O)cc2)C(=O)N2CCC[C@H]2C(=O)N[C@@H](CO)C(N)=O)[nH]1 | – | > 1000 nM | IC50 (Mu-type opioid receptor [2]): 490 nM
22 | CSCC[C@H](NC(=O)[C@H](CC(C)C)NC(=O)c1nnc([C@H](Cc2ccccc2)NC(=O)[C@H](Cc2ccccc2)NC(=O)[C@H](CCC(N)=O)NC(=O)[C@H](CCC(N)=O)NC(=O)[C@@H]2CCCN2C(=O)[C@H](CCCCN)NC(=O)[C@@H]2CCCN2C(=O)[C@@H](N)CCCNC(=N)N)o1)C(N)=O (H-RPKPQQF[X3]LM-NH2) | – | > 1000 nM | –
